Measurements taken from ChEMBL document CHEMBL1145884, “Synthesis and biological activity of novel 1beta-methylcarbapenems with oxyiminopyrrolidinylamide moiety” (2003).
Values after ≈ are worked out from the molar mass of the structure shown.

Legend:
[1] = Compound was evaluated for its relative half life of hydrolysis to meropenem by partially purified porcine renal dihydropeptidase-I (DHP-I); assay type: functional; settings: Sus scrofa
Escherichia coli [2] = assay: Antibacterial activity against Escherichia coli 078; assay type: functional
Method in brief: (§1)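 MIC was determined by agar dilution on Mueller–Hinton medium.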

Escherichia coli [3] = assay: Antibacterial activity against Escherichia coli 1507E; assay type: functional; method in brief: as §1
Enterobacter cloacae [4] = assay: Antibacterial activity against Enterobacter cloacae 1321E; assay type: functional; method in brief: as §1
Klebsiella aerogenes = assay: Antibacterial activity against Klebsiella aerogenes 1522E; assay type: functional; method in brief: as §1
Pseudomonas aeruginosa [5] = assay: Antibacterial activity against Pseudomonas aeruginosa 1771M; assay type: functional; method in brief: as §1
Pseudomonas aeruginosa [6] = assay: Antibacterial activity against Pseudomonas aeruginosa 9027; assay type: functional; method in brief: as §1
Salmonella typhimurium [7] = assay: Antibacterial activity against Salmonella Typhimurium; assay type: functional, Salmonella enterica subsp. enterica serovar Typhimurium; settings: Salmonella enterica; method in brief: as §1
Streptococcus pyogenes = assay: Antibacterial activity against Streptococcus pyogenes 308A; assay type: functional
Staphylococcus aureus [8] = assay: Antibacterial activity against Staphylococcus aureus 285; assay type: functional
Staphylococcus aureus [9] = assay: Antibacterial activity against Staphylococcus aureus 503; assay type: functional
Staphylococcus aureus [10] = assay: Antibacterial activity against Staphylococcus aureus SG 511; assay type: functional
Pseudomonas aeruginosa [11] = assay: Antibacterial activity against Pseudomonas aeruginosa 1592E
Enterobacter cloacae [12] = assay: Compound was evaluated for its antibacterial activity against Enterobacter cloacae P99; assay type: functional
Escherichia coli [13] = assay: Compound was evaluated for its antibacterial activity against Escherichia coli CCARM 1116 MDR; assay type: functional
Escherichia coli [14] = assay: Compound was evaluated for its antibacterial activity against Escherichia coli CCARM 1117 MDR; assay type: functional
Escherichia coli [15] = assay: Compound was evaluated for its antibacterial activity against Escherichia coli DC 0; assay type: functional
Escherichia coli [16] = assay: Compound was evaluated for its antibacterial activity against Escherichia coli DC 2; assay type: functional
Escherichia coli [17] = assay: Compound was evaluated for its antibacterial activity against Escherichia coli TEM; assay type: functional
Escherichia coli [18] = assay: Compound was evaluated for its antibacterial activity against Escherichia coli 0157:H7; assay type: functional
Escherichia coli [19] = assay: Compound was evaluated for its antibacterial activity against Escherichia coli ATCC 25922; assay type: functional
Escherichia coli [20] = assay: Compound was evaluated for its antibacterial activity against Escherichia coli CCARM 1108 MDR; assay type: functional
Escherichia coli [21] = assay: Compound was evaluated for its antibacterial activity against Escherichia coli CCARM 1109 MDR; assay type: functional
Escherichia coli [22] = assay: Compound was evaluated for its antibacterial activity against Escherichia coli CCARM 1111 MDR; assay type: functional
Escherichia coli [23] = assay: Compound was evaluated for its antibacterial activity against Escherichia coli CCARM 1112 MDR; assay type: functional
Escherichia coli [24] = assay: Compound was evaluated for its antibacterial activity against Escherichia coli CCARM 1113 MDR; assay type: functional
Escherichia coli [25] = assay: Compound was evaluated for its antibacterial activity against Escherichia coli CCARM 1114 MDR; assay type: functional
Escherichia coli [26] = assay: Compound was evaluated for its antibacterial activity against Escherichia coli CCARM 1115 MDR; assay type: functional
Klebsiella pneumoniae [27] = assay: Compound was evaluated for its antibacterial activity against Klebsiella pneumoniae 8 ESBL; assay type: functional
Klebsiella pneumoniae [28] = assay: Compound was evaluated for its antibacterial activity against Klebsiella pneumoniae 9 ESBL; assay type: functional
Klebsiella oxytoca = assay: Compound was evaluated for its antibacterial activity against Klebsiella oxytoca 1082E; assay type: functional
Klebsiella pneumoniae [29] = assay: Compound was evaluated for its antibacterial activity against Klebsiella pneumoniae 1 ESBL; assay type: functional
Klebsiella pneumoniae [30] = assay: Compound was evaluated for its antibacterial activity against Klebsiella pneumoniae 10 ESBL; assay type: functional
Klebsiella pneumoniae [31] = assay: Compound was evaluated for its antibacterial activity against Klebsiella pneumoniae 3 ESBL; assay type: functional
Klebsiella pneumoniae [32] = assay: Compound was evaluated for its antibacterial activity against Klebsiella pneumoniae 4 ESBL; assay type: functional
Klebsiella pneumoniae [33] = assay: Compound was evaluated for its antibacterial activity against Klebsiella pneumoniae 5 ESBL; assay type: functional
Pseudomonas aeruginosa [34] = assay: Compound was evaluated for its antibacterial activity against Pseudomonas aeruginosa 1 MDR; assay type: functional
Pseudomonas aeruginosa [35] = assay: Compound was evaluated for its antibacterial activity against Pseudomonas aeruginosa 2 MDR; assay type: functional
Pseudomonas aeruginosa [36] = assay: Compound was evaluated for its antibacterial activity against Pseudomonas aeruginosa ATCC 27853; assay type: functional
Shigella sonnei = assay: Compound was evaluated for its antibacterial activity against Shigella sonnei ATCC 9290; assay type: functional
Salmonella enteritidis [37] = assay: Compound was evaluated for its antibacterial activity against […] enteritidis; assay type: functional, Salmonella enterica subsp. enterica serovar Enteritidis; settings: Salmonella enterica
Salmonella enteritidis [38] = assay: Compound was evaluated for its antibacterial activity against […] enteritidis 1; assay type: functional, Salmonella enterica subsp. enterica serovar Enteritidis; settings: Salmonella enterica
Salmonella enteritidis [39] = assay: Compound was evaluated for its antibacterial activity against […] enteritidis 2; assay type: functional, Salmonella enterica subsp. enterica serovar Enteritidis; settings: Salmonella enterica
Salmonella enteritidis [40] = assay: Compound was evaluated for its antibacterial activity against […] enteritidis 3; assay type: functional, Salmonella enterica subsp. enterica serovar Enteritidis; settings: Salmonella enterica
Salmonella typhimurium [41] = assay: Compound was evaluated for its antibacterial activity against Salmonella Typhimurium; assay type: functional, Salmonella enterica subsp. enterica serovar Typhimurium; settings: Salmonella enterica
Salmonella typhimurium [42] = assay: Compound was evaluated for its antibacterial activity against Salmonella Typhimurium 1; assay type: functional, Salmonella enterica subsp. enterica serovar Typhimurium; settings: Salmonella enterica
Salmonella typhimurium [43] = assay: Compound was evaluated for its antibacterial activity against Salmonella Typhimurium 2; assay type: functional, Salmonella enterica subsp. enterica serovar Typhimurium; settings: Salmonella enterica
Shigella flexneri = assay: Compound was evaluated for its antibacterial activity against Shigella flexneri ATCC 9199; assay type: functional
Escherichia coli [44] = assay: Compound was evaluated for its antibacterial activity against Escherichia coli CCARM 1110 MDR; assay type: functional
Klebsiella pneumoniae [45] = assay: Compound was evaluated for its antibacterial activity against Klebsiella pneumoniae 7 ESBL; assay type: functional
Klebsiella pneumoniae [46] = assay: Compound was evaluated for its antibacterial activity against Klebsiella pneumoniae 2 ESBL; assay type: functional
Klebsiella pneumoniae [47] = assay: Compound was evaluated for its antibacterial activity against Klebsiella pneumoniae 6 ESBL; assay type: functional
Pseudomonas aeruginosa [48] = assay: Compound was evaluated for its antibacterial activity against Pseudomonas aeruginosa 3 MDR; assay type: functional
Pseudomonas aeruginosa [49] = assay: Antibacterial activity against Pseudomonas aeruginosa 1592E; remark: listed apart in the source

Compound: C[C@@H](O)[C@H]1C(=O)N2C(C(=O)O)=C(S[C@@H]3CN[C@H](C(=O)N4C/C(=N\O)C(C(=O)O)C4)C3)[C@H](C)[C@H]12 (stereo partly specified)
- relative t1/2 (DHP-I hydrolysis vs meropenem) [1]: 0.54
- MIC (Escherichia coli [2]): 0.013 µg/mL (≈ 0.0269 µM)
- MIC (Escherichia coli [3]): 0.025 µg/mL (≈ 0.0518 µM)
- MIC (Enterobacter cloacae [4]): 0.025 µg/mL (≈ 0.0518 µM)
- MIC (Klebsiella aerogenes): 0.049 µg/mL (≈ 0.102 µM)
- MIC (Pseudomonas aeruginosa [5]): 0.195 µg/mL (≈ 0.404 µM)
- MIC (Pseudomonas aeruginosa [6]): 0.391 µg/mL (≈ 0.81 µM)
- MIC (Salmonella typhimurium [7]): 0.049 µg/mL (≈ 0.102 µM)
- MIC (Streptococcus pyogenes): 0.013 µg/mL (≈ 0.0269 µM)
- MIC (Staphylococcus aureus [8]): 0.195 µg/mL (≈ 0.404 µM)
- MIC (Staphylococcus aureus [9]): 0.098 µg/mL (≈ 0.203 µM)
- MIC (Staphylococcus aureus [10]): 0.098 µg/mL (≈ 0.203 µM)
- MIC (Pseudomonas aeruginosa [11]): 0.391 µg/mL (≈ 0.81 µM)

Compound: C[C@@H](O)[C@H]1C(=O)N2C(C(=O)O)=C(S[C@@H]3CN[C@H](C(=O)N4CC/C(=N/O)C4)C3)[C@H](C)[C@H]12
- relative t1/2 (DHP-I hydrolysis vs meropenem) [1]: 1.03
- MIC (Enterobacter cloacae [12]): 0.13 µg/mL (≈ 0.296 µM)
- MIC (Escherichia coli [13]): 0.016 µg/mL (≈ 0.0365 µM)
- MIC (Escherichia coli [14]): 0.03 µg/mL (≈ 0.0684 µM)
- MIC (Escherichia coli [15]): 0.03 µg/mL (≈ 0.0684 µM)
- MIC (Escherichia coli [16]): 0.016 µg/mL (≈ 0.0365 µM)
- MIC (Escherichia coli [17]): 0.016 µg/mL (≈ 0.0365 µM)
- MIC (Escherichia coli [2]): 0.025 µg/mL (≈ 0.057 µM)
- MIC (Escherichia coli [3]): 0.025 µg/mL (≈ 0.057 µM)
- MIC (Escherichia coli [18]): 0.016 µg/mL (≈ 0.0365 µM)
- MIC (Escherichia coli [19]): 0.016 µg/mL (≈ 0.0365 µM)
- MIC (Escherichia coli [20]): 0.03 µg/mL (≈ 0.0684 µM)
- MIC (Escherichia coli [21]): 0.06 µg/mL (≈ 0.137 µM)
- MIC (Escherichia coli [22]): 0.016 µg/mL (≈ 0.0365 µM)
- MIC (Escherichia coli [23]): 0.016 µg/mL (≈ 0.0365 µM)
- MIC (Escherichia coli [24]): 0.06 µg/mL (≈ 0.137 µM)
- MIC (Escherichia coli [25]): 0.13 µg/mL (≈ 0.296 µM)
- MIC (Escherichia coli [26]): 0.03 µg/mL (≈ 0.0684 µM)
- MIC (Enterobacter cloacae [4]): 0.013 µg/mL (≈ 0.0296 µM)
- MIC (Klebsiella pneumoniae [27]): 0.25 µg/mL (≈ 0.57 µM)
- MIC (Klebsiella pneumoniae [28]): 0.03 µg/mL (≈ 0.0684 µM)
- MIC (Klebsiella oxytoca): 0.13 µg/mL (≈ 0.296 µM)
- MIC (Klebsiella pneumoniae [29]): 0.03 µg/mL (≈ 0.0684 µM)
- MIC (Klebsiella pneumoniae [30]): 0.016 µg/mL (≈ 0.0365 µM)
- MIC (Klebsiella pneumoniae [31]): 0.13 µg/mL (≈ 0.296 µM)
- MIC (Klebsiella pneumoniae [32]): 0.03 µg/mL (≈ 0.0684 µM)
- MIC (Klebsiella pneumoniae [33]): 0.016 µg/mL (≈ 0.0365 µM)
- MIC (Klebsiella aerogenes): 0.025 µg/mL (≈ 0.057 µM)
- MIC (Pseudomonas aeruginosa [34]): 1 µg/mL (≈ 2.28 µM)
- MIC (Pseudomonas aeruginosa [35]): 8 µg/mL (≈ 18.2 µM)
- MIC (Pseudomonas aeruginosa [36]): 1 µg/mL (≈ 2.28 µM)
- MIC (Pseudomonas aeruginosa [5]): 0.195 µg/mL (≈ 0.445 µM)
- MIC (Pseudomonas aeruginosa [6]): 0.391 µg/mL (≈ 0.892 µM)
- MIC (Shigella sonnei): 0.016 µg/mL (≈ 0.0365 µM)
- MIC (Salmonella enteritidis [37]): 0.016 µg/mL (≈ 0.0365 µM)
- MIC (Salmonella enteritidis [38]): 0.016 µg/mL (≈ 0.0365 µM)
- MIC (Salmonella enteritidis [39]): ≤ 0.008 µg/mL
- MIC (Salmonella enteritidis [40]): 0.016 µg/mL (≈ 0.0365 µM)
- MIC (Salmonella typhimurium [7]): 0.025 µg/mL (≈ 0.057 µM)
- MIC (Salmonella typhimurium [41]): 0.03 µg/mL (≈ 0.0684 µM)
- MIC (Salmonella typhimurium [42]): 0.016 µg/mL (≈ 0.0365 µM)
- MIC (Salmonella typhimurium [43]): 0.03 µg/mL (≈ 0.0684 µM)
- MIC (Shigella flexneri): 0.016 µg/mL (≈ 0.0365 µM)
- MIC (Streptococcus pyogenes): 0.013 µg/mL (≈ 0.0296 µM)
- MIC (Staphylococcus aureus [8]): 0.195 µg/mL (≈ 0.445 µM)
- MIC (Staphylococcus aureus [9]): 0.098 µg/mL (≈ 0.223 µM)
- MIC (Staphylococcus aureus [10]): 0.195 µg/mL (≈ 0.445 µM)
- MIC (Escherichia coli [44]): 0.06 µg/mL (≈ 0.137 µM)
- MIC (Klebsiella pneumoniae [45]): 0.06 µg/mL (≈ 0.137 µM)
- MIC (Klebsiella pneumoniae [46]): 0.03 µg/mL (≈ 0.0684 µM)
- MIC (Klebsiella pneumoniae [47]): 0.03 µg/mL (≈ 0.0684 µM)
- MIC (Pseudomonas aeruginosa [48]): 8 µg/mL (≈ 18.2 µM)
- MIC (Pseudomonas aeruginosa [49]): 0.391 µg/mL (≈ 0.892 µM)
